Assay results published in ChEMBL document CHEMBL4266040, “Structure-Based Engineering of Irreversible Inhibitors against Histone Lysine Demethylase KDM5A” (J Med Chem, 2018).
Active and inactive are the calls of the source. The rule behind the calls is not given here.

Legend:
[1] = test system: MCF7; experiment: Inhibition of KDM5 human MCF7 cells assessed as up-regulation of MT1F mRNA expression at 1 to 5 uM after 48 hrs by RT-qPCR assay relative to control; assay type: cell-based
In short: (§1)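 MCF7 cells treated with compound or DMSO for 48 h; target mRNA quantified by real-time RT-PCR; biological triplicates.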

[2] = test system: MCF7; experiment: Inhibition of KDM5 human MCF7 cells assessed as up-regulation of STING mRNA expression at 1 to 5 uM after 48 hrs by RT-qPCR assay relative to control; assay type: cell-based; in short: as §1
[3] = test system: HEK-293T; experiment: Cytotoxicity against HEK293T cells assessed as cell killing at 5 to 10 uM after 24 hrs by bright-field microscopy; assay type: cell-based; conditions: human
[4] = test system: MCF7; experiment: Inhibition of KDM5 human MCF7 cells assessed as up-regulation of MT1H mRNA expression at 1 to 5 uM after 48 hrs by RT-qPCR assay relative to control; assay type: cell-based; in short: as §1
[5] = Drug uptake in human BT474 cells at 2.5 uM after 24 hrs by LC-MS/MS analysis; assay type: ADME, cell-based; conditions: bt-474, 24 h
In short: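 Compound incubated with BT474 cells for 24 h; cells lysed and compound level in the extract determined.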

[6] = target: Lysine-specific demethylase 5A (Homo sapiens, UniProt P29375); experiment: Inhibition of KDM5A in human BT474 cells assessed as effect on H3K4me3 methylation levels up to 5 uM after 48 hrs by immunocytochemistry
[7] = Effective permeability of the compound at pH 7.4 by PAMPA; assay type: ADME; conditions: read-out: Peff
In short: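 PAMPA with a lipid/dodecane artificial membrane and pH 7.4 buffer in donor and acceptor wells. Compounds diluted from 10 mM DMSO stock to 0.05 mM final, 0.5% DMSO. Donor stirred during a 30 min permeation at room temperature. Donor and acceptor concentrations read by UV. Permeability given in 10−6 cm s−1: >100 high, 10–100 moderate, <10 low.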

[8] = test system: BT-474; experiment: Cytotoxicity against human BT474 cells assessed as reduction in cell viability at >5 uM after 24 hrs by celltiter glo assay; assay type: functional, cell-based
In short: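 BT474 cells treated with compound; viability read by CellTiter-Glo luminescence 24 h after treatment.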

[9] = Metabolic stability in human BT474 cell culture media assessed as parent compound remaining at 10 uM after 24 hrs by LC-MS/MS analysis; assay type: physicochemical; conditions: read-out: Stability
[10] = test system: MCF7; experiment: Cytotoxicity against human MCF7 cells assessed as cell killing at 5 to 10 uM after 24 hrs by bright-field microscopy; assay type: functional, cell-based
[11] = test system: MDA-MB-231; experiment: Cytotoxicity against human MDA-MB-231 cells assessed as cell killing at 5 to 10 uM after 24 hrs by bright-field microscopy; assay type: functional, cell-based
[12] = test system: BT-474; experiment: Growth inhibition of human BT474 cells at 0.11 to 3.5 uM after 12 days by IncuCyte live cell imaging method; assay type: functional, cell-based
In short: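 BT474 cells grown with compound; percent confluence tracked by IncuCyte live-cell imaging every 4 h over 300 h.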

[13] = test system: MCF7; experiment: Inhibition of KDM5 human MCF7 cells assessed as up-regulation of STING protein expression at 1 to 5 uM after 48 hrs by Western blot analysis relative to control; assay type: cell-based
In short: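 MCF7 cells treated with compound or 0.1% DMSO for 30 or 48 h; total cell lysates analysed by Western blot with specific antibodies.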

Lysine-specific demethylase 5A, sequence (P29375 whole entry): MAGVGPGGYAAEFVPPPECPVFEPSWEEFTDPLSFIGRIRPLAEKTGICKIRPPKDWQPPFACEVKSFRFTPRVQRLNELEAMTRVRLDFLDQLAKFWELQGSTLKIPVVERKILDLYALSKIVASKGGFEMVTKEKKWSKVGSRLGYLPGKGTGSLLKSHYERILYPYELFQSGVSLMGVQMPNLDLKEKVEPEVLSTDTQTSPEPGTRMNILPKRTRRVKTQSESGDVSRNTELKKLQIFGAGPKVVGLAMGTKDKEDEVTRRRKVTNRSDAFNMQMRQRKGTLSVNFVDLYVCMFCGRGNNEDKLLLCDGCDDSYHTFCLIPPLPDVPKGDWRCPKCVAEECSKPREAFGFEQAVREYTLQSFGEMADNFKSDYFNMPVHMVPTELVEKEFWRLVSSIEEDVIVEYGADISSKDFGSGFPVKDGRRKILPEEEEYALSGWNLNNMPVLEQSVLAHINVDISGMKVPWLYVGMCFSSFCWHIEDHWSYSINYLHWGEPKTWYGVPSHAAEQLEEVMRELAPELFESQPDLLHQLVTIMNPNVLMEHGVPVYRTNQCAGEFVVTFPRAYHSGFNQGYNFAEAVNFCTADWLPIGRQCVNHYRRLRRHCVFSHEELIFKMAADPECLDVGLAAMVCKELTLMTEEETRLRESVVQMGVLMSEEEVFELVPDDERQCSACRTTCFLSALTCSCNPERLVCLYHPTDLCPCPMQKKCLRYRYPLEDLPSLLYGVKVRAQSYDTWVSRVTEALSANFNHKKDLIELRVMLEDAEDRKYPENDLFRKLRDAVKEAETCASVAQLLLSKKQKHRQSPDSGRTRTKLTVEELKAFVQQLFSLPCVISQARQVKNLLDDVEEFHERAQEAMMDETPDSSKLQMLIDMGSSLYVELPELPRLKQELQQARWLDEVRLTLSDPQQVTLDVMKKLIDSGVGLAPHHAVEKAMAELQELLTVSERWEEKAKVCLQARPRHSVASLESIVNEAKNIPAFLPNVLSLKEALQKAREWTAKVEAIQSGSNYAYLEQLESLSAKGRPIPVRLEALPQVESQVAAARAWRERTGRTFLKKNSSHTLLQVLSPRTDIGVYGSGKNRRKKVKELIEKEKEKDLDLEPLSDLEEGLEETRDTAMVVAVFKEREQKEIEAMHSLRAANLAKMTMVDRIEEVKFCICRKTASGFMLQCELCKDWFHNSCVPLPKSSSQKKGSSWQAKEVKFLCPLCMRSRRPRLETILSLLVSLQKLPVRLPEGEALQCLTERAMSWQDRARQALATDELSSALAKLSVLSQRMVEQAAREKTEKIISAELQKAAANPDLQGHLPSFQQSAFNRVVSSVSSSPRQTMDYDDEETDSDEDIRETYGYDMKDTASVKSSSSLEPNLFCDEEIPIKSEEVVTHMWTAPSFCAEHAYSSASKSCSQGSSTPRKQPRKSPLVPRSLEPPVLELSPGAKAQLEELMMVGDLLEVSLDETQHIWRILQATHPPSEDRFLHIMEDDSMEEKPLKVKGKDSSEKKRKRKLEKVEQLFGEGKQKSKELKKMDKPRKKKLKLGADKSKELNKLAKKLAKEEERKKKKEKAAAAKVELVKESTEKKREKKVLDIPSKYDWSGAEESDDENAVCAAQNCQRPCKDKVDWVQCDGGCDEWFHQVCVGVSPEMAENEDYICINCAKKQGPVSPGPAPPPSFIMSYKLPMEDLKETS

## CC(C)OC(=O)c1ccnc2cc(C(OCCN3CCCCC3)c3cccc(NC(=O)/C=C/CN(C)C)c3)sc12 (stereo not drawn)
[1]
  fold change (FC): < 2
[2]
  fold change (FC): < 2
[3]
  Activity: Toxic
[4]
  fold change (FC): < 2
[5]
  Drug uptake: Active
[6]
  inhibition: inactive
[7]
  Papp: 71.4 ×10⁻⁶ cm/s
[8]
  Activity: Active
[9]
  remaining at 24 h, 10 µM: 80%
[10]
  Activity: Active
[11]
  Activity: Active
[12]
  growth inhibition (GI): inactive
[13]
  fold change (FC): < 2
